From PubChem
OXTR ag: agonists of human oxytocin receptor; activation, % at 3 µM; CHO-OTR cells, Fluo-8 calcium fluorescence; normalized: DMSO 0%, oxytocin 100%; 320,000 compounds, 0.32% hits; P30559;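 active = activation above the mean of all tested compounds plus 3 SD, cutoff set per screening run, cut at about 20% in these data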;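 also: peak over basal fluorescence ratio from a 100 s FLIPR kinetic read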
Target sequence (P30559 whole entry, looked up): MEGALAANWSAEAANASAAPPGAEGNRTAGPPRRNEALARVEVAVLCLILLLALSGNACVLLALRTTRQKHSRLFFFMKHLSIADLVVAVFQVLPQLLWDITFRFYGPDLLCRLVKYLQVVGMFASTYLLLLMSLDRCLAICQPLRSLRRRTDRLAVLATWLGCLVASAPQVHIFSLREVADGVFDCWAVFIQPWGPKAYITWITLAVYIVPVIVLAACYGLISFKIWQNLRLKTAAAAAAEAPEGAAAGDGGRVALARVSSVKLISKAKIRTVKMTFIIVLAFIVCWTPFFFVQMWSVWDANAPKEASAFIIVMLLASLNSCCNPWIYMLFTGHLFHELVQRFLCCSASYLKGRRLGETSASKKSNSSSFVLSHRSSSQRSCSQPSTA
OXTR potentiate: human OXTR potentiation; CHO-OTR cells, Fluo-8 calcium fluorescence, potentiator mode; 0% = oxytocin EC15, 100% = EC100; activation, % at 3 µM; AID 2445; 320,000 compounds, 0.061% hits;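 active = activation above that plate's cutoff, the mean activation of tested compounds plus 3 SD, cut at about 6.6% in these data, passing the limit was not always enough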;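 also: 100% uses oxytocin at 75 nM as the full agonist control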
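Material: CHO-OTR cells, human receptor; compound dosing: single dose, 3.0 µM nominal final compound concentration; schedule: 6 min compound pre-incubation at room temperature, 100 s kinetic read; measured by: kinetic Fluo-8 calcium fluorescence; read-out basis: % activation vs EC15 and EC100 oxytocin; controls: EC15 oxytocin alone as 0%, 75 nM oxytocin as 100%; replicates: singlicate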
V1aR counter: activates human V1a receptor in oxytocin agonist counter-screen; 320,000 compounds, 0.25% hits; CHO-V1R cells, Fluo-8 calcium fluorescence, agonist mode; 0% DMSO, 100% 3 nM vasopressin; activation, % at 3 µM; P37288;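 active = activation above the mean activation of all tested compounds plus 3 SD, per screening run, cut at about 20% in these data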;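 also: signal is peak over basal fluorescence ratio across a 100 second FLIPR read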
TAAR1 antag: human TAAR1 antagonism. CHO RD-HGA16 TAAR1, Fluo-8 calcium fluorescence, antagonist. inhibition, % at 3 µM. 360,000 compounds, 1.5% hits. AID 624466;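 active = inhibition above a per-plate cutoff, the mean inhibition of test compounds on that plate plus 3 SD, cut at about 49% in these data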;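 also: 0% = DMSO plus EC80 beta-PEA response and 100% = DMSO alone without agonist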
Target sequence (Q96RJ0 whole entry, looked up): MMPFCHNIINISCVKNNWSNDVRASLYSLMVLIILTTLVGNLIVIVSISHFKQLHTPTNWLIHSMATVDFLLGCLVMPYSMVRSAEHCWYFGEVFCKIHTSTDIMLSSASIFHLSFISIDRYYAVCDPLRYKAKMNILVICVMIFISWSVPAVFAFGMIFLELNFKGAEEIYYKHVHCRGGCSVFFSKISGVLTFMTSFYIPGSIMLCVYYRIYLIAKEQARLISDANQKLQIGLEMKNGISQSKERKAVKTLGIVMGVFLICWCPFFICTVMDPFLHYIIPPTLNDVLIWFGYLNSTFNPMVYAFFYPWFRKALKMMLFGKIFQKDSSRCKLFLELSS
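Test system: hTAAR1-expressing CHO RD-HGA16 cells, Gα16-coupled; Probe or stimulus: EC80 β-phenethylamine stimulus; Compound dosing: single nominal final test compound concentration of 3 µM; Timing: 140 s kinetic read after compound, 140 s after agonist; Signal: Fluo-8 calcium-sensitive fluorescence; Measure: % inhibition of agonist calcium response; Controls: DMSO and EC80 PEA controls.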
TAAR1 ag: human TAAR1 agonism. Q96RJ0. CHO RD-HGA16 TAAR1, Fluo-8 calcium fluorescence; vehicle wells 0%, saturating PEA agonist 100%. activation, % at 3 µM. 360,000 compounds, 0.99% hits. AID 624467;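 active = activation above the mean activation of all test compounds in the run plus 3 SD, cut at about 38% in these data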
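Benchmarks: low control DMSO, high control PEA (EC100); System: CHO RD-HGA16 cells carrying human TAAR1 plus Gα16; Detection: Fluo-8 fluorescence, 5 s baseline then 140 s kinetic read; Schedule: 17-24 h plating, Fluo-8 75 min 37 °C, 30 min RT; Read-out basis: % activation from peak over basal fluorescence ratio, DMSO-to-PEA scaled.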
TAAR1 nonsel count: nonselective antagonist in TAAR1 antagonist counter-screen | counterscreen cell line, calcium fluorescence, antagonist mode | AID 651780 | inhibition, % at 3 µM | shares compounds with TAAR1 antag | 2,400 compounds, 77% hits; in the data active = inhibition above about 22%;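 also: CHO-Ga16 host cells stimulated with ATP at an EC80 level; 0% = agonist EC80 plus vehicle and 100% = vehicle without agonist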
TAAR1 antag conf: confirmation of human TAAR1 antagonists; inhibition, % at 3 µM; TAAR1-expressing cells, fluorescence antagonist read-out; 2,400 compounds, 40% hits; AID 651785; shares compounds with TAAR1 antag; in the data active = inhibition above about 49%;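 also: CHO-Ga16 host cells challenged with agonist PEA near its EC80; 0% = agonist at EC80 plus vehicle and 100% = vehicle with no agonist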
Ga16 nonsel ag: counter-screen for TAAR1 antagonists: nonselective Ga16 agonists; shares compounds with TAAR1 antag; Ga16-expressing cells, calcium fluorescence, agonist counterscreen; activation, % at 3 µM; 2,400 compounds, 18% hits; AID 651953; in the data active = activation above about 12%;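 also: 0% = vehicle wells and 100% = saturating stimulus response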
TAAR1 ag count: counter-screen for human TAAR1 antagonists: TAAR1 agonists. AID 651955. hTAAR1 cell line, fluorescence activation, agonist mode. activation, % at 3 µM. shares compounds with TAAR1 antag. 2,400 compounds, 2% hits; in the data active = activation above about 37%;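 also: CHO cells stably expressing TAAR1 with calcium dye readout; 0% = DMSO vehicle and 100% = full agonist response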
* = called active by the depositor; / = no result given. Compounds with a hit are over-represented: about 2.3% of the library has one in this group of screens.

SMILES	OXTR ag	OXTR potentiate	V1aR counter	TAAR1 antag	TAAR1 ag	TAAR1 nonsel count	TAAR1 antag conf	Ga16 nonsel ag	TAAR1 ag count
O=C1c2cccc(OCC(=O)N3CCCc4ccccc43)c2CCN1Cc1ccc(Br)cc1	-1	-3	1	71*	11	40*	51*	8	2
COC(=O)c1cc2c(c3c4cc(C)ccc4n(S(=O)(=O)c4cccc(C)c4)c13)C(=O)N(C)C2	/	/	/	-41	-2	/	/	/	/
CC(=O)Nc1ccc(S(=O)(=O)NCCc2ccc(F)cc2)cc1	2	0	2	5	4	/	/	/	/
COc1ccc(CCNC(=O)c2ccc(-c3ccc([N+](=O)[O-])cc3)o2)cc1OC	7	-6	5	61*	13	22*	34	11	10
COc1ccc(C(=O)NCCc2c[nH]c3ccccc23)cc1[N+](=O)[O-]	4	-11	4	63*	15	27*	48	11	9
COc1cc2oc3cc(C#Cc4ccc(N)cc4)ccc3c(=O)c2cc1OC	-1	1	0	52*	8	29*	35	3	7
CCOC1=C(C#N)CC2(CC1)c1ccccc1-c1ccccc12	/	/	/	71*	3	24*	41	5	7
Cc1cccc(NC(=O)c2nc[nH]c2C(=O)NCCCCCNC(=O)OC(C)(C)C)c1	-1	-3	0	56*	15	19	38	5	12
COc1ccc(-c2nn(-c3ccccc3)cc2/C=C/C(=O)O)cc1[N+](=O)[O-]	0	-5	0	9	1	/	/	/	/
CCOC(=O)c1c(NC(=O)CN2CCN(S(=O)(=O)c3cc(Cl)ccc3Cl)CC2)sc(C(=O)N(C)C)c1C	/	/	/	26	-2	/	/	/	/
Cc1cccc(C(=O)Nc2ccc(C(=O)/C=C/c3cccnc3)cc2)c1	2	-2	3	60*	18	33*	54*	13*	9
CC(C)(C)OC(=O)NCc1ccc(CNC(=O)c2[nH]cnc2C(=O)NCC(=O)OCc2ccccc2)cc1	7	-17	5	92*	24	49*	66*	12*	12
CC(=O)Nc1ccc(NC(=O)C(C)OC(=O)CSc2ccc(Br)cc2C)cc1 (centres undefined)	2	-11	2	-14	5	/	/	/	/
C=CCn1c(=O)/c(=C/c2ccc(Cl)cc2)s/c1=C(/C#N)c1nnc2n1CCCCC2	-1	-6	-1	50*	13	27*	32	8	2
O=C(Nc1ccc(Cn2cccn2)cc1)c1ccc(COc2ccccc2Br)cc1	0	-9	2	88*	6	37*	66*	7	7
O=C(CSc1n[nH]c(=O)n1C1CC1)Nc1cc(Cl)ccc1Oc1ccccc1	7	-28	7	79*	21	47*	66*	14*	13
CN(Cc1ccccc1)C(=O)C1CCCN1S(=O)(=O)c1ccc(Cl)cc1 (centres undefined)	1	6	-1	-6	3	/	/	/	/
COc1ccc(NC(=O)N(C)C[C@@H]2Oc3cc(C#CCN(C)C)ccc3S(=O)(=O)N([C@H](C)CO)C[C@H]2C)cc1	/	/	/	-5	2	/	/	/	/
CC(/C=C1\SC(=Nc2cccnc2)NC1=O)=C\c1ccccc1	0	-8	0	62*	5	29*	56*	7	7
COc1ccc(N(CC(=O)NC2CCCCC2)C(=O)CNC(=O)c2cccs2)cc1OC	0	-6	0	9	0	/	/	/	/
CCOC(=O)C1=C(C)NC2=C(C(=O)CCC2)C1c1cccs1 (centres undefined)	-1	-1	0	6	7	/	/	/	/
CCN(CC)C(=O)c1cccc(-c2csc(C(C)(O)c3cccc(OC)c3)n2)c1 (centres undefined)	/	/	/	78*	13	46*	59*	15*	15
C=CCn1c(=NC(=O)c2cccc(N3C(=O)CCC3=O)c2)sc2cccc(OC)c21	1	-7	2	74*	18	27*	52*	11	10
COc1ccccc1NC(=O)COC(=O)c1cc(C)oc1C	-2	-7	-1	-2	3	/	/	/	/
COc1cccc(CN(C)C(=O)c2cc(COc3ccc(-n4cncn4)cc3)on2)c1	7	-13	10	15	7	/	/	/	/
SMILES	OXTR ag	OXTR potentiate	V1aR counter	TAAR1 antag	TAAR1 ag	TAAR1 nonsel count	TAAR1 antag conf	Ga16 nonsel ag	TAAR1 ag count
COc1ccccc1/C=C/C(=O)NC(=S)NC(C)C	-2	-8	-1	59*	6	19	44	10	19
CC1CCCN(C(=O)c2cc(-c3cccs3)nc3ccccc23)C1 (centres undefined)	-2	9	-1	41	6	/	/	/	/
CC(C)(C)OC(=O)NCCCC[C@H](NC(=O)c1nc[nH]c1C(=O)N1CCN(C(=O)OC(C)(C)C)CC1)C(=O)OC(C)(C)C	-1	-4	-2	50*	14	17	39	6	8
O=C(Nc1ccc(F)cc1)c1cccc(N2C(=O)C3C4C=CC(C5CC45)C3C2=O)c1 (centres undefined)	4	-10	11	40	9	/	/	/	/
C=CCn1c2ccccc2c(=O)c2cc(C#CC[C@@H](C)O)ccc21	-2	-3	-1	9	4	/	/	/	/
CCCc1ccc(-c2cc(C(=O)N3CCN(c4ccccn4)CC3)c3ccccc3n2)cc1	0	-11	0	15	1	/	/	/	/
OCCNCc1cc(Br)ccc1OCc1ccc(Cl)cc1	9	-5	5	3	30	/	/	/	/
c1ccc(CNc2ncnc3scc(-c4cccs4)c23)nc1	9	-8	4	27	5	/	/	/	/
